Only some compounds are listed: those with a hit (about 2.2% of all), similar ones and a draw of the others.
V-ATPase pHluor = yeast V-ATPase proton transport regulation by pHLuorin; S. cerevisiae, pHLuorin cytosolic pH fluorescence; response, % at 10 µM; actives 0.37% (n = 350,000); in the data active = response mostly above about 7.3%, no sharp cut-off; inactive = mostly below about 5.4%; note: actives read high
FXN GAA850 act = activators of GAA850 frataxin (FXN) promoter | HEK293 lucGAA850 FXN promoter luciferase reporter, 24 h; percent of 10 µM SAHA response | activation, % at 6 µM | actives 0.56% (n = 360,000);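 active = activation above the average of all compounds screened plus 3 SD, cutoff fixed separately per campaign, cut at about 7.5% in these data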;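 note: 0% = DMSO wells and 100% = 10 µM SAHA wells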
Env fusion inh = HIV envelope-mediated fusion inhibition; HeLa-JRFL Env/CEM21 cell fusion, luciferase; inhibition, % at 12.3 µM; actives 1.1% (n = 360,000); AID 651610;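 active = mean replicate inhibition score of at least 50 and every replicate individually at or above 50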;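 note: 0% = plate neutral controls and 100% = maraviroc near 300 nM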
NR2E3 ag-1 = human photoreceptor-specific nuclear receptor agonism; actives 0.35% (n = 360,000); AID 602229; Q9Y5X4; inhibition of corepressor binding, % at 3.98 µM; CHO-S Gal4-NCOR/VP16-NR2E3 two-hybrid, luciferase;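 active = inhibition above the mean of all tested compounds plus 3 SD, cut at about 70% in these data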;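 note: 0% = DMSO with NR2E3 transfected cells and 100% = cells lacking NR2E3 construct; higher means lower luciferase signal from less NR2E3 corepressor binding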
Target sequence (Q9Y5X4 whole entry, looked up, the tested form may be a part): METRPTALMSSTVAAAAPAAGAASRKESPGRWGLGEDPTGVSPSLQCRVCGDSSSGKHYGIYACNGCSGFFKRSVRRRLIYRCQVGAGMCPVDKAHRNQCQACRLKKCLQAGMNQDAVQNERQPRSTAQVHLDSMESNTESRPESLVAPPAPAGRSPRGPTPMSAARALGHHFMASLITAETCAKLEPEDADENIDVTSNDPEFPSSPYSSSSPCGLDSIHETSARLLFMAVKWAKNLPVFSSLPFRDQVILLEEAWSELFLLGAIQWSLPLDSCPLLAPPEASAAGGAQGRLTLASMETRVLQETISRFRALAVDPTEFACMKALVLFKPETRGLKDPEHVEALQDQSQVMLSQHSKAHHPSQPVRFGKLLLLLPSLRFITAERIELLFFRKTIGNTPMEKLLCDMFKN
GalR3 antag = human GalR3 antagonism | HEK293 GalR3-CNG cAMP membrane potential fluorescence; galR3 body fused to GalR1 C-terminus | inhibition, % at 3 µM | actives 0.44% (n = 360,000) | AID 651719 | O60755;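 active = inhibition above the screen-wide average plus 3 SD, cut at about 13% in these data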;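 note: forskolin and galanin both at EC90 stimulate the cells; cAMP rise reported by CNG channel membrane potential dye signal; 0% = forskolin plus galanin with DMSO and 100% = forskolin alone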
NR2E3 ag-2 = NR2E3 (human) agonism; actives 0.12% (n = 320,000); AID 2300; inhibition of corepressor binding, % at 4.78 µM; Q9Y5X4; GST-NR2E3/biotin-RetCOR TR-FRET, 1536-well;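 active = percent inhibition above the cutoff of mean plus 3 SD of all tested compounds, set per screening campaign, cut at about 20% in these data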;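 note: 0% = DMSO wells and 100% = biotin wells as full block of FRET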
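System: GST-tagged NR2E3 plus biotinylated RetCOR corepressor; Amount: 1.35 nM GST-tagged NR2E3 final; Dosing: single nominal compound dose of 4.8 µM; Schedule: 5 h incubation at 4 °C; Technique: TR-FRET with europium anti-GST and streptavidin-D2, 340 nm excitation; Controls: biotin wells as high control, 0.6% DMSO wells as low control.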
NR2E3 ag confirm = NR2E3 agonism confirmed in two-hybrid assay | shares compounds with NR2E3 ag-1 | CHO-S mammalian two-hybrid NR2E3-NCOR, luciferase luminescence | inhibition, % at 3.98 µM | actives 51% (n = 2,300) | AID 624378;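 active = average inhibition above a cutoff equal to the mean inhibition of all tested compounds plus one SD, cut at about 70% in these data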;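 note: 0% = DMSO in NR2E3 cells and 100% = DMSO in cells lacking NR2E3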
VP16 counter = reduces GAL4-VP16 reporter signal in NR2E3 counterscreen | shares compounds with NR2E3 ag-1 | CHO-S GAL4-VP16 luciferase reporter, luminescence | inhibition, % at 3.98 µM | actives 29% (n = 2,300);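 active = mean inhibition above a cutoff equal to the average over all tested compounds plus one standard deviation, cut at about 70% in these data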;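 note: luciferase from a UAS reporter driven by GAL4-VP16 transactivation; 0% = DMSO with VP16-transfected cells and 100% = DMSO with cells lacking VP16; higher means less reporter light so more repression of VP16 activity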
An asterisk follows results filed as active; u = inconclusive; x = no result given; [ ] = remark or other dose.

SMILES	V-ATPase pHluor	FXN GAA850 act	Env fusion inh	NR2E3 ag-1	GalR3 antag	NR2E3 ag-2	NR2E3 ag confirm	VP16 counter
CCc1cc(-c2nnn(CCC3COCCO3)c2CC)ccc1-c1cn(Cc2ccccc2)nn1 (stereo not given)	3	0	u	76*	-4	x	76*	66
CCN1/C(=C/C=C/c2sc3ccccc3[n+]2CC)Sc2ccccc21	-2	-7	x	20	x	1	x	x
O=C(O)COc1ccccc1/C=C1\C(=O)Nc2ccc(Br)cc21	-2	0	18	-15	-8	-3	x	x
COc1ccc(CNc2oc(-c3cccc4ccccc34)nc2C#N)cc1	-3	1	x	-26	-6	1	x	x
N#C/C(=N\Nc1ccc(Cl)c(Cl)c1)C(=O)C1CC1	-4	2	8	80*	2	7	100*	55
C[C@H](CO)N1C[C@H](C)[C@H](CN(C)C(=O)Nc2ccc(F)cc2)OCCCC[C@H](C)Oc2ccc(NS(=O)(=O)c3ccc(F)cc3)cc2C1=O	x	x	-9[16.7 µM]	x	x	x	x	x
CS(=O)(=O)c1ccc(-n2nnc3ccccc32)c([N+](=O)[O-])c1	-1	2	8	-29	-3	0	x	x
O=c1[nH]nnc2c1ncn2C1OC(CO)C(O)C1O (stereo not given)	x	x	u	68	-6	x	59	50
CCN(CC)CCOC(=O)/C=C/c1ccccc1	6	2	-4	1	1	1	x	x
CC1(C)CC(=O)C2=C(C1)OC(N)=C([N+](=O)[O-])C2c1ccc(F)cc1 (stereo not given)	-1	2	4	-9	-6	-1	x	x
Cc1ccccc1C(=O)Oc1cccc(Nc2ncnc3ccccc23)c1	-1	-4	x	72*	-6	-2	43	68
C[C@H](CO)N1C[C@H](C)[C@@H](CN(C)C(=O)Nc2cccc3ccccc23)Oc2c(cccc2N(C)C)C1=O	x	x	-5[16.7 µM]	x	x	x	x	x
CC(=O)N(C)C[C@H]1Oc2ncc(C#C[C@@H](C)O)cc2C(=O)N([C@H](C)CO)C[C@H]1C	x	x	-23[16.7 µM]	x	x	x	x	x
CC(=NNC(=S)N1CCN(C2CCCCCC2)CC1)c1ccccn1	0	-7	3	78*	-7	x	19	-7
CC1C(=O)N(Cc2cn(CCC3OCCCO3)nn2)CCS(=O)(=O)N1Cc1ccc(-c2ccc(Cl)c(Cl)c2)cc1 (stereo not given)	2	-3	64*	68	-7	x	93*	77*
NC(=O)CC(NC(=O)Cc1ccc(Cl)cc1)c1ccc(NC2CC3CCC2C3)c([N+](=O)[O-])c1 (stereo not given)	-5	2	6	98*	-2	3	-21	-7
CCCCNc1c(-c2ccc(OC)c(SC3CCCCC3)c2)nc2ccc(C)cn12	0	-1	5	61	-5	x	46	26
CCCNC(=O)c1ccc(N2CCC3(CC2)CC(c2cccc(Br)c2)=NO3)c([N+](=O)[O-])c1	-3	-3	-1	57	-10	-1	74*	59
CC12CCC(=O)N1C(C(=O)NNC(=O)COc1ccc(Br)cc1)CS2 (stereo not given)	5	-1	1	-50	-2	-3	x	x
O=c1c2c([nH]n1-c1ccccc1)C[C@@H](C1CCCCC1)O[C@H]2c1ccc(F)cc1	x	x	x	57	x	x	10	-17
Cc1csc2ncnc(N3CCN(S(=O)(=O)c4cccc(C(F)(F)F)c4)CC3)c12	-3	0	57*	94*	-4	1	97*	90*
CO[C@H]1CN(C)C(=O)c2ccc(NS(C)(=O)=O)cc2OC[C@@H](C)N(C(=O)C2CCOCC2)C[C@@H]1C	x	x	25[16.7 µM]	x	x	x	x	x
CCCC(=O)NC(c1ccco1)c1cc(Cl)c2cccnc2c1O (stereo not given)	-1	-5	x	-22	3	7	x	x
C=CS(=O)(=O)N(Cc1ccccc1Br)[C@H](CO)Cc1ccccc1	-3	-4	50	15	-2	x	x	x
O=c1cc(C(F)(F)F)[nH]c2ccc(OC(F)(F)F)cc12	-4	1	1	79*	-5	1	100*	73*

Screens deposited in PubChem by several laboratories.
